Assay outcomes from PubChem.
This excerpt belongs to a sample that is enriched for hits.
HEK293 NFkB inh: inhibitors of the PMA/ionomycin-induced NF-kB reporter in HEK293 cells. inhibition, % at 3 µM. hit rate 0.21% among 62,000. HEK-293 NF-kB luciferase reporter, luminescence;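 active = inhibition above the mean of all tested compounds plus 3 SD, cut at about 40% in these data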;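 note: 0% = stimulated DMSO wells and 100% = 10 µM reference inhibitor 5653914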
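System: NF-kB luciferase reporter HEK-293 cells | Replication: Single test | Control set: DMSO vs reference inhibitor | Evaluation: % inhibition | Schedule: 1 h pretreatment, 16 h stimulation, 37 °C | Probe or stimulus: PMA with ionomycin | Compound dosing: One dose, 3 µM | Detection: Luciferase luminescence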
D1 mod: allosteric modulators of human D1 dopamine receptor. B-score at 10 µM. hit rate 5.9% among 58,000. HEK293 D1, CRE-luciferase, dopamine EC30 potentiation; actives deviate in either direction;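 active = luminescence count or its row- and column-corrected plate score outside the 99.7% band of the plate's sample wells, on either side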
DAT uptake mod: modulates human dopamine transporter uptake under cocaine; Q01959; LLC-PK1 hDAT cells, [14C]-dopamine uptake with cocaine IC80; actives deviate in either direction; B-score at 10 µM; hit rate 1.3% among 110,000; AID 449768;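 active = Z score or B-score, a plate-position-corrected score, falls beyond the plate's 99.7% confidence bounds, in either direction; inactive = both scores lie inside the 99.7% bounds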;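 note: scored against the spread of the other compound wells on the same plate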
AP ELISA ortho: alternative pathway complement inhibition, orthogonal assay; AID 1235; hit rate 0.08% among 62,000; Human serum alternative complement pathway, LPS-coated ELISA, C3 deposition; tested in compound mixtures; inhibition, % at 5 µM;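 active = inhibition above 30% in each of the two pooled mixtures holding the compound, so the lower value exceeds 30%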;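 note: 0% = serum in Mg-EGTA without compound and 100% = EDTA serum blank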
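Assay system: Human serum alternative complement pathway, C3 deposition on LPS-coated wells | Incubation: 1 h serum-compound exposure at 37 °C | Doses: 5 µM per compound in ten-compound mixtures | Read-out: Percent inhibition | Technique: ELISA with HRP anti-human C3 antibody, TMB substrate, absorbance 450 nm | Replication: Two pool placements per compound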
E coli RNAP: blocks E. coli RNA polymerase transcription. P0A8V2. fluorescence transcription assay. inhibition, %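 (tested at 10 µM)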. hit rate 0.2% among 62,000. AID 559; in the data active = inhibition above about 20%;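 note: 0% = enzyme without compound and 100% = no enzyme blank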
Target sequence (P0A8V2 whole entry, looked up): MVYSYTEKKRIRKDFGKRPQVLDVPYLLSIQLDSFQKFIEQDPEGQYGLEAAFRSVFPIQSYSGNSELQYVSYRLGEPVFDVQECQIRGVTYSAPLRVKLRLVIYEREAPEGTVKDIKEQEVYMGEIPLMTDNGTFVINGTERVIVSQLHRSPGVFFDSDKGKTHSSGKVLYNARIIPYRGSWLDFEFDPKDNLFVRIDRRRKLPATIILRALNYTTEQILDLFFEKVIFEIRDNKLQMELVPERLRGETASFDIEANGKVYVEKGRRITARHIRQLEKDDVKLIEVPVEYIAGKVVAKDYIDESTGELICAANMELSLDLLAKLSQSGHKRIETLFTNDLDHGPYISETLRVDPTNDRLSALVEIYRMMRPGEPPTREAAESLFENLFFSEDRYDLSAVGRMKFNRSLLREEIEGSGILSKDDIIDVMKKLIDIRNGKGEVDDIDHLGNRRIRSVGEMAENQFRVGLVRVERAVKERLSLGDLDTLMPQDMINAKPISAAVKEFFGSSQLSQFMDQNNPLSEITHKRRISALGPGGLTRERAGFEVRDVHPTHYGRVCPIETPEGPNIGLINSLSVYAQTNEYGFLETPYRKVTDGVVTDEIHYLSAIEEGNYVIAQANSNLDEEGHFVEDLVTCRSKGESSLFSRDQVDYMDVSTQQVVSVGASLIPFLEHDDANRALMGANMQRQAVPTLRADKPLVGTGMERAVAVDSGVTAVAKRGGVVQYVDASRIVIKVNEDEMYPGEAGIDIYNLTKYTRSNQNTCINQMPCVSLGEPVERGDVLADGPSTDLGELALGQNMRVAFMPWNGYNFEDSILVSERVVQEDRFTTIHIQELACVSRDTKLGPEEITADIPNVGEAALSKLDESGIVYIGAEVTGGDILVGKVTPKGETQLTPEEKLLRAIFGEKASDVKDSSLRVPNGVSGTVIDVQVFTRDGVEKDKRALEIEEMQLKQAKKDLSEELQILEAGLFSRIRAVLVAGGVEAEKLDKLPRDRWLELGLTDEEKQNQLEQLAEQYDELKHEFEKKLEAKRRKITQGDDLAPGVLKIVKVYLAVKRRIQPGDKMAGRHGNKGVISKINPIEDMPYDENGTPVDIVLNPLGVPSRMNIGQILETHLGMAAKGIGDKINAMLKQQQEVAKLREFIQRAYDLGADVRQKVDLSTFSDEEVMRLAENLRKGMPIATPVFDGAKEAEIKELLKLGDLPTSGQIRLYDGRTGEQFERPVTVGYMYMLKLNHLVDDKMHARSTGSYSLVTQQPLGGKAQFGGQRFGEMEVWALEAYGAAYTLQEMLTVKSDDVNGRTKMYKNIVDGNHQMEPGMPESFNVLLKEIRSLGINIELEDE
D1 PAM confirm: D1 receptor (human) allosteric modulation, confirmed; hit rate 88% among 2,200; HEK293 D1 CRE-luciferase, dopamine EC30 potentiation; stronger effect = higher value; luminescence at 10 µM; AID 642; shares compounds with D1 mod;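 active = luminescence in either of two replicates above the same-plate mean plus 3 SD of the low-dose dopamine control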
D1 no dopamine: secondary test of D1 modulators: activity without dopamine; shares compounds with D1 mod; HEK293 D1 CRE-luciferase, luminescence, no dopamine; stronger effect = higher value; luminescence at 10 µM; hit rate 0.8% among 1,900; in the data active = luminescence above about 3900
Isoprot counter: counter-screen for D1 modulators: isoproterenol response in HEK293 cells; HEK293 D1 CRE-luciferase, isoproterenol EC30 counter-screen; shares compounds with D1 mod; calls only at 10 µM; hit rate 63% among 2,200;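 active = luminescence in either replicate above plate mean of wells with a partly effective reference agonist dose plus 3 SD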;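 note: isoproterenol raises cAMP through native beta-adrenoceptor Gs so signal bypasses D1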
Active calls of the source: *; i = inactive; . = no result given; + = active, no number.

SMILES | HEK293 NFkB inh | D1 mod | DAT uptake mod | AP ELISA ortho | E coli RNAP | D1 PAM confirm | D1 no dopamine | Isoprot counter
c1ccc(-c2noc(-c3ccncc3)n2)nc1 | -36 | -1.2 | -0.038 | -7 | 7 | . | . | .
Nc1nc(SCC(=O)C23CC4CC(CC(C4)C2)C3)n[nH]1 | -8 | 5.3* | -0.088 | 0 | -3 | 8548* | . | i
CCOC(=O)c1cn(-c2ccccc2)nc1-c1ccncc1 | 7 | 13* | 0.7 | 16 | 2 | 20136* | 1728 | +
Cn1c(=O)oc2cc(S(=O)(=O)N3CCCC(C(=O)NCCN4CCOCC4)C3)ccc21 (stereo unspecified) | 9 | -1.2 | 0.008 | 10 | 3 | . | . | .
CCC1=C(OC(=O)N(CC)CC)N2C(=O)OC(=NCC3CC3)[C@]2(Cc2ccccc2)[C@H]2C1=CC[C@H]1C(=O)N(CC)C(=O)[C@H]12 | . | . | 0.59 | . | . | . | . | .
Cc1ccccc1-n1nc2c(c1NC(=O)c1c(-c3ccccc3Cl)noc1C)CSC2 | 8 | -0.96 | 0.0019 | 29 | 4 | . | . | .
CCOC(=O)C[C@H]1c2ccccc2S(=O)(=O)N1C1CC1 | . | . | -0.14 | . | . | . | . | .
COc1ccc(C2CC(C(F)(F)F)n3ncc(C(=O)NCc4cccnc4)c3N2)cc1OC (stereo unspecified) | 14 | 9.8* | 0.53 | 2 | 7 | 18500* | 1632 | +
CCCCCn1c(SCCOCC)nc2c1c(=O)[nH]c(=O)n2C | 10 | 9.6* | -0.062 | 1 | 6 | 20192* | 1580 | +
Cc1ccc(CSCC(=O)N2CCOCC2)cc1 | . | . | 1.1 | . | . | . | . | .
CCCCCn1c(N)c(C#N)c2nc3ccccc3nc21 | 12 | 5* | 0.33 | 18 | -15 | 13676* | 1656 | i
COc1ccc(N(CC(=O)NC2CCCC2)C(=O)Cn2nnc(-c3ccc(C)cc3)n2)cc1OC | 18 | . | 0.25 | 13 | 8 | . | . | .
CCNc1nc(SC(C)C(=O)OC)nc(N2CCOCC2)n1 (stereo unspecified) | 1 | 7* | -0.09 | -4 | 12 | 16348* | 1712 | +
CC(C)CCN(C)C1CCN(C(=O)Nc2c(F)cccc2F)CC1 | 20 | . | -0.68 | -7 | 6 | . | . | .
CN1CCN(CCNC(=O)c2cc3c(=O)n(C)c4ccccc4c3n2C)CC1 | 4 | 4.6* | 0.45 | 12 | 2 | 5788 | . | i
CCc1cccc2c(C#N)cn(CCOc3ccccc3OC)c12 | 6 | -0.79 | -0.74 | 20 | 1 | . | . | .
CSc1nc(-c2ccco2)nn1S(=O)(=O)c1ccccc1 | 16 | 6.6* | 0.46 | -11 | 6 | 19196* | 1648 | +
COCCNC(=O)COc1ncnc2ccc(Br)cc12 | . | . | -0.91 | . | . | . | . | .
CC(C)CC(=O)Nc1sc2c(c1C#N)CC(C)(C)NC2(C)C | . | . | 0.23 | . | . | . | . | .
Nc1nc(N2CCCCC2)nc(N(c2ccccc2)c2ccccc2)n1 | -12 | -0.38 | -0.93 | -8 | 9 | . | . | .
Brc1ccc(-c2nnc3n2-c2ccccc2CC3)cc1 | 1 | 3.9* | 0.58 | -14 | 2 | 13056* | 1744 | +
COC(=O)[C@H](Cc1ccccc1)NC(=O)NCCC1=CCCCC1 | . | . | -0.33 | . | . | . | . | .
CCC(=O)Nc1sc2c(c1C#N)CC(C)(C)NC2(C)C | 25 | 6.4* | 0.0033 | 11 | 6 | 7612 | 1848 | i
Cc1ccc(-c2nc3n(n2)Cc2ccccc2-3)cc1 | . | . | -0.037 | . | . | . | . | .
COc1cccc(C2=CC(c3cc(OC)ccc3OC)n3nnnc3N2)c1 (stereo unspecified) | 10 | 4.1* | . | 11 | -3 | 8488* | . | +
CSc1nc(-c2ccco2)nn1S(=O)(=O)c1ccc(C)cc1 | 8 | 6.5* | -0.54 | 21 | 6 | 11872* | . | +
O=C1CCCC2=C1C(c1ccc(Cl)cc1)N1C(=O)CCSC1=N2 (stereo unspecified) | . | . | 0.091 | . | . | . | . | .
Cc1c(S(=O)(=O)Nc2cccc(Cl)c2)c(=O)n(C)c(=O)n1C | 4 | 2.7* | 1.2 | 14 | 10 | 6100 | 1648 | i
O=C1CCC([N+](=O)[O-])C(c2cccc(Cl)c2Cl)N1 (stereo unspecified) | . | . | -0.25 | . | . | . | . | .
CNC(=O)c1[nH]cnc1C(=O)Nc1cccc(OC)c1 | 5 | 4.5* | -0.42 | -1 | 1 | 10128* | 1656 | +
